Measured values published in ChEMBL document CHEMBL4033702, “Challenges in the development of an M4 PAM preclinical candidate: The discovery, SAR, and in vivo characterization of a series of 3-aminoazetidine-derived amides” (Bioorg Med Chem Lett, 2017).
Several values for one entry are separate records, joined by “and”; a condition that tells them apart may be missing. Equal entries are not always repeated.

Columns and labels:
[1] = target: T1, Muscarinic acetylcholine receptor M4 (Homo sapiens, UniProt P08173); experiment: Positive allosteric modulation of human M4 receptor expressed in CHO cells co-expressing Gqi5 assessed as increase in acetylcholine-induced calcium mobilization
T1 sequence (P08173 whole entry): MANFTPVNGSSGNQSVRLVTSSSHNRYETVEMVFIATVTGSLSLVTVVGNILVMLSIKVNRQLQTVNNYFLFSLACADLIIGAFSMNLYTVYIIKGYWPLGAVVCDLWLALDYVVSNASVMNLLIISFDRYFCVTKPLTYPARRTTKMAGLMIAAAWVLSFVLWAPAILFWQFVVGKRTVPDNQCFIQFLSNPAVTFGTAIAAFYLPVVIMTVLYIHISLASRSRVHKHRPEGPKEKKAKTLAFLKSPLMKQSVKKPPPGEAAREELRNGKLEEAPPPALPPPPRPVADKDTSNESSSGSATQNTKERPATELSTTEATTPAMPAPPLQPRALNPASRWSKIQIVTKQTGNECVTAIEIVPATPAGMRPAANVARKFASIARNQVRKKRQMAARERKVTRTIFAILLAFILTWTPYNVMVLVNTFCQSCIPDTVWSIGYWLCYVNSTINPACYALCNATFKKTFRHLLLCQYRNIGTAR

[2] = target: T2, Muscarinic acetylcholine receptor M4 (Homo sapiens) (UniProt P08173); experiment: Positive allosteric modulation of human M4 receptor expressed in CHO cells co-expressing Gqi5 assessed as increase in acetylcholine-induced calcium mobilization relative to acetylcholine; assay type: functional, cell-based
T2 sequence (whole entry): T1 sequence (P08173 whole entry)
Procedure, shortened: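 Calcium mobilization in CHO cells stably co-expressing hM4 and Gqi5, tested in the presence of a fixed EC20 concentration of acetylcholine. Values are means of three independent experiments, each run in triplicate.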

[3] = Brain to plasma permeability coefficient, Kp of the compound in Sprague-Dawley rat administered as iv cassette dose measured at 0.25 hrs post dose; assay type: ADME, organism-based; details: for Kp at 0.25 h: Sprague-Dawley, brain and plasma; for Kp: brain, 0.25 h
[4] = Clearance in Sprague-Dawley rat; assay type: ADME; details: in vivo
Procedure, shortened: (§1)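 IV and PO pharmacokinetics in male Sprague-Dawley rats, n = 1–3. The oral dose was a 2–3 mg/kg solution. Plasma clearance, Vss and oral bioavailability were determined.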

[5] = target: T3, Muscarinic acetylcholine receptor M2 (Homo sapiens, UniProt P08172); experiment: Activity at human M2 receptor assessed as increase in acetylcholine-induced calcium mobilization; assay type: functional
T3 sequence (P08172 whole entry): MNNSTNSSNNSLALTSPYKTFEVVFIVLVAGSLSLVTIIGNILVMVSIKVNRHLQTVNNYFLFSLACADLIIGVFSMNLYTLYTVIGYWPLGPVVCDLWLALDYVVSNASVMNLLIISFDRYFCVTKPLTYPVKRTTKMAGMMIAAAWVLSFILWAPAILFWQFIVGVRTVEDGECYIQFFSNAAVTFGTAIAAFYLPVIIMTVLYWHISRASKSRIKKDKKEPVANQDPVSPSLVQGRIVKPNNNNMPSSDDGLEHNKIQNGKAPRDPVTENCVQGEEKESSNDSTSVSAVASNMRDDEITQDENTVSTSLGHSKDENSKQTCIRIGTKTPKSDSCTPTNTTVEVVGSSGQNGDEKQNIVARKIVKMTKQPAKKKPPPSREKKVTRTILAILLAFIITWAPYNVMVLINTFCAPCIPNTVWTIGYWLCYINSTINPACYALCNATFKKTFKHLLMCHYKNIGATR

[6] = Elimination half-life in Sprague-Dawley rat; assay type: ADME; details: in vivo, read-out: beta t1/2 (converted)
[7] = Ratio of unbound brain to plasma concentration in Sprague-Dawley rat administered as iv cassette dose measured at 0.25 hrs post dose; assay type: ADME, organism-based
MDR1 = experiment: Efflux ratio of permeability in MDCK2-MDR1 cells; assay type: ADME, cell-based, Canis lupus familiaris; details: dog, MDCK-MDR1
Rattus norvegicus [8] = experiment: Reversal of amphetamine-induced hyperlocomotion in Sprague-Dawley rat at 10 mg/kg, po pretreated 30 mins post habituation in the chamber followed by amphetamine injection after 30 mins measured after 60 mins; assay type: functional
Procedure, shortened: (§2)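 Male Sprague-Dawley rats, n = 6–24 per dose group, were habituated in the chamber for 30 min. The compound or vehicle (10% tween-80 in water, v/v) was then given orally. Amphetamine 0.75 mg/kg was injected subcutaneously 30 min later. Total ambulations over t = 60–120 min gave % reversal of AHL, reported as mean ± SEM.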

Cytochrome P450 3A4 = Cytochrome P450 3A4 (Homo sapiens, UniProt P08684); experiment: Inhibition of CYP3A4 (unknown origin); assay type: ADME
Sequence of Cytochrome P450 3A4 (P08684 whole entry): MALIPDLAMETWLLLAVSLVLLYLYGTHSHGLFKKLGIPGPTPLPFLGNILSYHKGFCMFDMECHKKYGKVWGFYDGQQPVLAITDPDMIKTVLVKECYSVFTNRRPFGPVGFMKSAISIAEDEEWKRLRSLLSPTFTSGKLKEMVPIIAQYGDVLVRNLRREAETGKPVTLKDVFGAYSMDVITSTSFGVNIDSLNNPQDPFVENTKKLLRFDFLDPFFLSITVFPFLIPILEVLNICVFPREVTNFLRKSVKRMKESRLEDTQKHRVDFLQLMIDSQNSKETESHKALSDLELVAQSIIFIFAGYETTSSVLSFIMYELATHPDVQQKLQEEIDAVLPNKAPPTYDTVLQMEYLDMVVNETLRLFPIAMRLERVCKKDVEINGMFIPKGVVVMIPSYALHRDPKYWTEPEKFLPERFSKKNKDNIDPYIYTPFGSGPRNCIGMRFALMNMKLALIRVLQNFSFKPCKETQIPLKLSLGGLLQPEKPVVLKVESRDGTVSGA

Cytochrome P450 2D6 = Cytochrome P450 2D6 (Homo sapiens, UniProt P10635); experiment: Inhibition of CYP2D6 (unknown origin); assay type: ADME
Sequence of Cytochrome P450 2D6 (P10635 whole entry): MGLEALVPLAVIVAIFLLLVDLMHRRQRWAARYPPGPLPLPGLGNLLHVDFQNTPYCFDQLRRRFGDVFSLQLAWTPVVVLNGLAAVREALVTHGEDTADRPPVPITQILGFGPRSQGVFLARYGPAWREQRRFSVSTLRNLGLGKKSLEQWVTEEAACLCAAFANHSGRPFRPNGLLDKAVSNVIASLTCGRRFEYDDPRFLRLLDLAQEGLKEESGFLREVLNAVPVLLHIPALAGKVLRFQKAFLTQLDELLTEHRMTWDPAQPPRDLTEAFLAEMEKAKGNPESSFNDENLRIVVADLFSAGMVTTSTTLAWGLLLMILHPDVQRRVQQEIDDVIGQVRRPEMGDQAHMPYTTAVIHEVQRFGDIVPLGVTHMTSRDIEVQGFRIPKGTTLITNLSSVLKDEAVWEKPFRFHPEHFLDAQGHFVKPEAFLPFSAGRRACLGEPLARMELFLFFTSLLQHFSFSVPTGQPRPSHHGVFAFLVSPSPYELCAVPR

Cytochrome P450 2C9 = Cytochrome P450 2C9 (Homo sapiens, UniProt P11712); experiment: Inhibition of CYP2C9 (unknown origin); assay type: ADME
Sequence of Cytochrome P450 2C9 (P11712 whole entry): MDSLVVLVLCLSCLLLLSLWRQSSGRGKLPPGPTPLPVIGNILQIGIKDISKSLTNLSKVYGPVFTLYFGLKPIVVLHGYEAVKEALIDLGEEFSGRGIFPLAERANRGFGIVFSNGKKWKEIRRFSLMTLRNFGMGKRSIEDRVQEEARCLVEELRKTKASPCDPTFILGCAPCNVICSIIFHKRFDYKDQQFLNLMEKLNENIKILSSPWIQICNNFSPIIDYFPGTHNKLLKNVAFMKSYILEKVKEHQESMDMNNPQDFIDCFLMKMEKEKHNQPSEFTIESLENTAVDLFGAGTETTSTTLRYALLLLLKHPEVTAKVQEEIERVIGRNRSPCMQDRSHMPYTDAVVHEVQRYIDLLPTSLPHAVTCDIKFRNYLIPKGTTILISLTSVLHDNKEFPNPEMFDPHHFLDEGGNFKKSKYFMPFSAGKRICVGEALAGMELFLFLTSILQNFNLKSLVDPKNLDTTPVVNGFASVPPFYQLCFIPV

Cytochrome P450 1A2 = target: T4, Cytochrome P450 1A2 (Homo sapiens, UniProt P05177); experiment: Inhibition of CYP1A2 (unknown origin); assay type: ADME
T4 sequence (P05177 whole entry): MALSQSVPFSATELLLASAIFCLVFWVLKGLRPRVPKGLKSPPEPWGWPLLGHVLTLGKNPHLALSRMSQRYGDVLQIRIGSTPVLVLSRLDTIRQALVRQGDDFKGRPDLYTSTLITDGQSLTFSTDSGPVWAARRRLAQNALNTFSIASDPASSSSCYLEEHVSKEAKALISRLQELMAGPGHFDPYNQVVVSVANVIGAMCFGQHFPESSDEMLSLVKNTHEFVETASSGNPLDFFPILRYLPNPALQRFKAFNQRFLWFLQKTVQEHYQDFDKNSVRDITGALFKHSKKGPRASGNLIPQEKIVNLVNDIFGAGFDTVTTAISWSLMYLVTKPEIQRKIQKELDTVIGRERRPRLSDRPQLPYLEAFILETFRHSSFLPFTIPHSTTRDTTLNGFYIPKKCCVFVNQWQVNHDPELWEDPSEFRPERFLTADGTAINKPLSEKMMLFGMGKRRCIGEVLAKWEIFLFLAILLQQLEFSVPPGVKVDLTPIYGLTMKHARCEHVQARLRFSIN

[9] = Volume of distribution at steady state in Sprague-Dawley rat; assay type: ADME; details: in vivo, read-out: Vdss; procedure, shortened: as §1
Rattus norvegicus [10] = experiment: Reversal of amphetamine-induced hyperlocomotion in Sprague-Dawley rat at 3 mg/kg, po pretreated 30 mins post habituation in the chamber followed by amphetamine injection after 30 mins measured after 60 mins; assay type: functional; procedure, shortened: as §2
Rattus norvegicus [11] = experiment: Reversal of amphetamine-induced hyperlocomotion in Sprague-Dawley rat at 30 mg/kg, po pretreated 30 mins post habituation in the chamber followed by amphetamine injection after 30 mins measured after 60 mins; assay type: functional; procedure, shortened: as §2
Rattus norvegicus [12] = experiment: Reversal of amphetamine-induced hyperlocomotion in Sprague-Dawley rat at 56.6 mg/kg, po pretreated 30 mins post habituation in the chamber followed by amphetamine injection after 30 mins measured after 60 mins; assay type: functional; details: in the assay text read “1 mg/kg” for “56.6 mg/kg”; procedure, shortened: as §2
[13] = target: T5, Muscarinic acetylcholine receptor M2 (Homo sapiens) (UniProt P08172); experiment: Activity at human M2 receptor assessed as increase in acetylcholine-induced calcium mobilization relative to acetylcholine; assay type: functional
T5 sequence (whole entry): T3 sequence (P08172 whole entry)

Rattus norvegicus [14] = organism: Rattus norvegicus; experiment: Drug metabolism in Sprague-Dawley rat assessed as aldehyde oxidase-mediated metabolism at alpha to 4-pryidyl nitrogen; assay type: ADME

SMILES | EC50 [1] | %max [2] | other results
Cc1cccc(OC(=O)N2CC(NC(=O)c3sc4nnc(C)c(C)c4c3N)C2)c1 | 0.067 µM | 85% | 
Cc1nnc2sc(C(=O)NC3CN(C(=O)c4ccccc4)C3)c(N)c2c1C | 0.773 µM | 85% | 
Cc1nnc2sc(C(=O)NC3CN(c4cncc(F)c4)C3)c(N)c2c1C | 0.016 µM | 90% | 
COc1ccc(N2CC(NC(=O)c3sc4nnc(C)c(C)c4c3N)C2)cc1 | 1.29 µM | 81% | 
Cc1nnc2sc(C(=O)NC3CN(c4nc5ccccc5s4)C3)c(N)c2c1C | 0.439 µM | 87% | 
Cc1nnc2sc(C(=O)NC3CN(c4ccc(F)cc4F)C3)c(N)c2c1C | 0.037 µM | 94% | 
Cc1nnc2sc(C(=O)NC3CN(c4cnccn4)C3)c(N)c2c1C | 0.078 µM and 0.0741 µM | 80% | Kp at 0.25 h [3]: < 0.05
Cc1nnc2sc(C(=O)NC3CN(C(=O)Nc4ccccc4)C3)c(N)c2c1C | 0.217 µM | 89% | 
Cc1nnc2sc(C(=O)NC3CN(S(=O)(=O)c4ccccc4)C3)c(N)c2c1C | 0.268 µM and 0.263 µM | 70% | 
Cc1nnc2sc(C(=O)NC3CN(c4ccncn4)C3)c(N)c2c1C | 0.038 µM | 83% | Kp at 0.25 h [3]: < 0.05
Cc1nnc2sc(C(=O)NC3CN(c4ccccc4F)C3)c(N)c2c1C | 0.028 µM | 82% | 
Cc1nnc2sc(C(=O)NC3CN(c4ccc(F)c(F)c4)C3)c(N)c2c1C | 0.0288 µM and 0.03 µM | 84% | clearance [4]: 4.4 mL/min/kg
Cc1nnc2sc(C(=O)NC3CN(c4cncnc4)C3)c(N)c2c1C | 0.041 µM and 0.0389 µM | 89% | Kp at 0.25 h [3]: < 0.05
COc1cccc(N2CC(NC(=O)c3sc4nnc(C)c(C)c4c3N)C2)c1 | 0.141 µM and 0.132 µM | 77% | 
Cc1nnc2sc(C(=O)NC3CN(c4ccc(C(F)(F)F)nc4)C3)c(N)c2c1C | 0.076 µM | 75% | EC50 [5]: 0.96 µM; half-life [6]: 1.3 h; clearance [4]: 8.8 mL/min/kg; Kp [3]: 0.12; K(p,uu,brain) [7]: 0.33; efflux ratio (MDR1): 8.5; Activity (Rattus norvegicus [8]): 55%; IC50 (Cytochrome P450 3A4): > 30 µM; IC50 (Cytochrome P450 2D6): > 30 µM; IC50 (Cytochrome P450 2C9): > 30 µM; IC50 (Cytochrome P450 1A2): > 30 µM; Vd [9]: 0.89 L/kg; Activity (Rattus norvegicus [10]): 48%; Activity (Rattus norvegicus [11]): 55 - 56%; Activity (Rattus norvegicus [12]): 44%; %max [13]: 43%
Cc1nnc2sc(C(=O)NC3CN(C(=O)Oc4ccccc4)C3)c(N)c2c1C | 0.023 µM | 96% | EC50 [5]: 2.65 µM; half-life [6]: < 0.5 h
Cc1nnc2sc(C(=O)NC3CN(c4nc5ccccc5o4)C3)c(N)c2c1C | 0.419 µM | 89% | 

SMILES | EC50 [1] | %max [2] | other results
Cc1nnc2sc(C(=O)NC3CN(c4ccncc4Cl)C3)c(N)c2c1C | 0.008 µM | 86% | Drug metabolism (Rattus norvegicus [14]): Metabolite_Detected
COc1cncc(N2CC(NC(=O)c3sc4nnc(C)c(C)c4c3N)C2)c1 | 0.017 µM | 88% | Kp [3]: < 0.05
COc1cc(N2CC(NC(=O)c3sc4nnc(C)c(C)c4c3N)C2)ccn1 | 0.051 µM | 86% | Drug metabolism (Rattus norvegicus [14]): Metabolite_Detected
Cc1nnc2sc(C(=O)NCc3ccc(S(=O)(=O)C(F)(F)F)cc3)c(N)c2c1C |  |  | Activity (Rattus norvegicus [8]): 62%
Cc1nnc2sc(C(=O)NC3CN(c4cc(F)nc(F)c4)C3)c(N)c2c1C | 0.011 µM | 84% | 
Cc1nnc2sc(C(=O)NC3CN(c4ccnc(Cl)c4)C3)c(N)c2c1C | 0.185 µM | 87% | 
Cc1nnc2sc(C(=O)NC3CN(c4ccc(S(=O)(=O)C(F)(F)F)cc4)C3)c(N)c2c1C | 0.934 µM | 86% | 
Cc1nnc2sc(C(=O)NC3CN(c4cccnc4)C3)c(N)c2c1C | 0.034 µM and 0.0331 µM | 96% | Kp at 0.25 h [3]: < 0.05
Cc1nnc2sc(C(=O)NC3CN(C(=O)c4ccncc4)C3)c(N)c2c1C | 0.179 µM | 85% | EC50 [5]: > 10 µM; clearance [4]: 3.1 mL/min/kg; Kp [3]: 0.03; K(p,uu,brain) [7]: 0.37; efflux ratio (MDR1): 96
Cc1nnc2sc(C(=O)NC3CN(c4ccccn4)C3)c(N)c2c1C | 0.124 µM | 81% | 
Cc1nnc2sc(C(=O)NC3CN(c4cccnc4F)C3)c(N)c2c1C | 0.029 µM | 82% | 
Cc1nnc2sc(C(=O)NC3CN(C(=O)OCc4ccccc4)C3)c(N)c2c1C | 0.03 µM | 81% | 
Cc1nnc2sc(C(=O)NC3CN(c4ccc(F)cc4)C3)c(N)c2c1C | 0.282 µM | 77% | 
Cc1nnc2sc(C(=O)NC3CN(c4ccc(S(=O)(=O)C(F)F)cc4)C3)c(N)c2c1C | 0.325 µM | 75% | 
Cc1nnc2sc(C(=O)NC3CN(c4nc5cccnc5s4)C3)c(N)c2c1C | 0.106 µM | 81% | EC50 [5]: 0.22 µM; Kp [3]: 0.17; K(p,uu,brain) [7]: 1.3; Activity (Rattus norvegicus [8]): 16%
Cc1nnc2sc(C(=O)NC3CN(C(=O)c4ccccn4)C3)c(N)c2c1C | 0.564 µM | 91% | 
Cc1nnc2sc(C(=O)NC3CN(c4ccccc4)C3)c(N)c2c1C | 0.025 µM | 85% | EC50 [5]: 1.78 µM; clearance [4]: 45 mL/min/kg; Kp [3]: 0.57; K(p,uu,brain) [7]: 0.73; %max [13]: 58%
